High-throughput results (PubChem BioAssay)
A selection: hits, their analogues and other compounds. The true share with any hit is near 1.1%.
PMI act satM6P: PMI (human) activation, high substrate; P34949; coupled PMI enzyme assay, resazurin fluorescence, 20 min; active compounds read high; 1 = untreated enzyme, 0 = substrate-free blank; activation factor at 20 µM; 190,000 compounds, 0.34% hits; AID 1216;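 active = activation factor of 2 or more at 20 µM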
Target sequence (P34949 whole entry, looked up): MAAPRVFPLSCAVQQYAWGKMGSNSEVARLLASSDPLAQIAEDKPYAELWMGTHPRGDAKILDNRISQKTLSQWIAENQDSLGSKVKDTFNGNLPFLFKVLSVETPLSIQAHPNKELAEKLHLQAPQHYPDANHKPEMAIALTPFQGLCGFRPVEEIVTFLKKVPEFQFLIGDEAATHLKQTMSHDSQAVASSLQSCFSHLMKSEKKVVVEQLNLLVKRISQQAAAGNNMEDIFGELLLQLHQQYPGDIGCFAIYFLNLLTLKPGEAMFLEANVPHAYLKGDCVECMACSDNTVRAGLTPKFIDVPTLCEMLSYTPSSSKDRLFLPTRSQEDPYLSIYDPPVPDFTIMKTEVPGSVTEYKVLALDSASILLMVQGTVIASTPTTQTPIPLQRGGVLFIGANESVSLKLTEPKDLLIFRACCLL
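Material: human phosphomannose isomerase with PGI, G6PDH, diaphorase coupling enzymes; amount: PMI at 15 ng/mL final; also added: Mannose-6-phosphate 1.0 mM (near-saturating) plus 0.22 mM NADP+; incubation: enzyme reaction with compound 20 min at room temperature; signal: resorufin fluorescence (Ex 544/Em 590 nm) from resazurin via diaphorase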
Diaph inh CS: inhibits diaphorase or chemically oxidizes, flagging diaphorase assay artifacts; diaphorase resazurin-to-resorufin fluorescence, NADH, 16 min; bacterial (C. kluyveri) enzyme, not human; inhibition, % at 20 µM; 190,000 compounds, 0.69% hits;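 active = primary screen inhibition at 20 µM above a set limit, cut at about 50% in these data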;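 also: plate controls were DMSO with full reaction for no effect and wells lacking NADH for full effect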
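Test system: diaphorase enzyme from Clostridium kluyveri; amount: diaphorase at 0.14 U/mL in enzyme working solution; detection: fluorescence of resorufin formed from resazurin, Ex 544/Em 590 nm; times: reaction incubation of 16 min at room temperature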
PMI act: increases human mannose-6-phosphate isomerase activity. purified human PMI, coupled resazurin fluorescence, 20 min; active compounds read high; 1 = vehicle control, 0 substrate-free wells. activation factor at 20 µM. 190,000 compounds, 0.005% hits. AID 1214;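 active = activation factor of 2 or more at 20 µM, relative to plate controls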
Diaph act CS: counter-screen for diaphorase-based assays: diaphorase activators and chemical reducers; Diaphorase/resazurin coupled assay, resorufin fluorescence, 16 min; active compounds read high; 1 = vehicle wells, 0 = NADH-free wells; activation factor at 20 µM; 190,000 compounds, 0.005% hits;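 active = diaphorase activity raised at least twofold by the compound at 20 µM; inactive = activation factor below 2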
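System – purified diaphorase enzyme from Clostridium kluyveri · Input – enzyme 0.07 U/mL final · Also added – final NADH 0.114 mM, resazurin 0.1 mM · Measured by – fluorescence of resorufin, 544 nm excitation, 590 nm emission · Timing – 16 min enzyme reaction, ambient temperature · Measure – resorufin increase flagging diaphorase activators or reducers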
G6PDH CS: counter-screen for G6PDH assay hits: L. mesenteroides G6PDH inhibition; inhibition, % at 5 µM; Purified L. mesenteroides G6PDH, diaphorase/resazurin coupled fluorescence, 45 min; 200,000 compounds, 0.12% hits; in the data active = inhibition above about 50%
Numbers without * were called inactive.

SMILES	PMI act satM6P	Diaph inh CS	PMI act	Diaph act CS	G6PDH CS
COc1cccc2c(=S)c(CCC(C)=O)c(C)[nH]c12	2.1*	0.7	1.6	1	2.3
Cc1ccc2c(c1)nnn2C1CCN(CC(=O)NNC(=O)c2ccco2)CC1	0.9	16.8	0.9	0.8	11.4
Cc1cccc(C)c1NC(=O)COC(=O)c1c2c(nc3ccccc13)/C(=C\c1ccc3c(c1)OCO3)CCC2	0.8	69.8*	0.9	0.3	4.1
Cc1ccc(-n2c3nc(=O)[nH]c(=O)c-3cc3cc([N+](=O)[O-])ccc32)cc1C	1	90.9*	0.9	0.1	-33.9
N#CCSc1ccc(-c2nc3ccccc3[nH]2)cn1	0.9	57.7*	1	0.4	11.4
CCCCCC1(C)NC(=S)N(c2ccccc2)N1 (centres undefined)	3.1*	-1.2	2*	1	-3.2
O=C(NNc1ccc(O)cc1)c1ccc(Br)cc1	2.2*	20.4	1.5	0.8	3.0
N#CC1=C(N)Nc2nc3ccccc3n2C1c1ccc(Cl)cc1 (centres undefined)	1	0.5	1.1	1	5.5
CC(C)CCC(CC(C)O)c1n[nH]c(=S)n1-c1ccccc1 (centres undefined)	1	10.3	0.8	0.9	-3.5
COc1ccc(S(=O)(=O)Nc2ccccc2C(N)=O)cc1OC	1.2	-11.3	1.3	1.1	-2.2
COc1ccc(C2C=C(Nc3ccccc3)C(=O)N2c2ccccc2)cc1OC (centres undefined)	1.8	10.6	1.4	0.9	7.2
CSc1ncccc1C(=O)OCC(=O)C(C)(C)C	1	6.9	1.1	0.9	10.2
Cc1ccc2cc(C3C(C#N)=C(N)Oc4c3ccc3cccnc43)c(=O)[nH]c2c1 (centres undefined)	0.6	39.4	0.8	0.6	16.1
O=C(Cc1ccc(Cl)cc1)Oc1cccc2cccnc12	0.6	42.2	0.7	0.6	63.3*
CC(=O)Nc1ccc(NC(=O)C(C)OC(=O)c2ccc(C)s2)cc1 (centres undefined)	0.9	9.6	1	0.9	0.8
Cc1ccc(NC(=O)COC(=O)/C=C/c2ccc(Br)o2)cc1S(=O)(=O)N(C)C	2.2*	21.8	1.5	0.8	-0.1
CCOC(=O)c1cc2c(=O)n3ccccc3nc2n(C(C)C)c1=NC(=O)c1ccncc1	2.2*	65.3*	1.4	0.3	-9.2
COc1cc(/C=N/Nc2cccc(C)c2)cc(Br)c1O	2.4*	18.9	1.7	0.8	1.9
CC1=CC(=O)c2ccccc2C1=O	1.1	-22.4	1.6	1.2	60.6*
CC(C)CSC1=NSC2=NC(=O)/C(=C\c3coc4ccccc4c3=O)C(=N)N12	2*	32.3	1.6	0.7	8.1
COc1cc(C(=O)Oc2c(CN3CCOCC3)cc(Cl)c3cccnc23)cc(OC)c1OC	0.6	58.1*	0.6	0.4	37.7
Cc1ccc(-n2c(=S)[nH]c3sc4c(c3c2=O)CCC4)cc1	0.9	53.1*	1	0.5	-6.6
COc1cc2[nH]c(=S)nc(NC3CCCCCC3)c2cc1OC	1	75.3*	1	0.2	-3.4
O=C(O)c1cccc(N/N=C/c2ccc(F)c(F)c2)c1	2.3*	4.6	1.7	1	2.9
Cc1ccc(C(NC(=O)C(C)C)c2cc([N+](=O)[O-])c3cccnc3c2O)cc1 (centres undefined)	0.5	39.3	0.9	0.6	52.9*
SMILES	PMI act satM6P	Diaph inh CS	PMI act	Diaph act CS	G6PDH CS
CC(C)N(C(=O)Nc1ccc2nccnc2c1)C(C)C	0.3	65.0*	0.3	0.3	30.0
Cc1nc(CN(C)Cc2nc(Cc3ccccc3Cl)no2)cs1	0.8	7.9	1	0.9	2.2
CC(=O)N1NC(=Nc2ccccc2)SC1(C)C	0.7	16.6	0.8	0.8	-1.8
Cc1ccc(OCCn2c(=O)n(C)c3ccccc32)cc1	0.9	16.0	0.9	0.8	10.0
CC(C)c1ccc(/C=C(/C#N)c2nnc(NC(=O)c3ccccc3)s2)cc1	0.9	18.1	1	0.8	-2.9
Cn1c(CNc2ccccc2)nc2ccccc21	1	-1.8	0.9	1	3.6
N#CCCN(Cc1cccnc1)C(=O)c1sc2cc(F)ccc2c1Cl	1	4.7	1	1	19.5
CCOCCCNC(=S)N1CCCN(c2nc3cc(C)ccc3cc2C#N)CC1	2.3*	4.7	1.7	1	3.7
CC(=O)CCc1c(C)c2cccc(C)c2[nH]c1=O	0.9	23.2	0.9	0.8	5.5
COC(=O)C(NNc1ccccc1C)(NC(=O)c1ccc(F)cc1)C(F)(F)F (centres undefined)	2.2*	11.9	1.6	0.9	12.2
Cc1cc(Cl)ccc1OCC(=O)NN1C(=O)C2C3C=CC(C3)C2C1=O (centres undefined)	0.9	4.1	0.9	1	18.3
CCn1c(SCC(=O)c2ccc3c(c2)Cc2ccccc2-3)nnc1-c1ccc(N)cc1	1.1	-5.4	1.1	1.1	9.9
CCCNC(=O)c1c(N)n(-c2ccc3c(c2)OCO3)c2nc3ccccc3nc12	0.6	16.2	0.9	0.8	7.1
CCCCn1c(=O)cc(O)c2ccccc21	0.9	14.2	0.9	0.9	1.8
COc1cc(C(=O)ON=C2C(C)=CC(=O)C=C2C)cc(OC)c1OC	0.3	75.9*	0.4	0.2	2.2
Cc1ccc(N2CC(C(=O)Nc3ccc(S(=O)(=O)Nc4nccc(C)n4)cc3)CC2=O)cc1 (centres undefined)	1	10.1	1	0.9	3.7
Nc1cc(F)ccc1N1CCCCCC1	1.1	12.2	1.4	0.9	6.6
CCOC(=O)N1CCN(c2ccc(N3C(=O)CCCC3=O)cc2[N+](=O)[O-])CC1	1	7.2	1	0.9	-1.3
CCOc1ccc(-n2c(=S)sc3c(=O)[nH]c(SCC(=O)C(C)(C)C)nc32)cc1	1.2	67.5*	1.1	0.3	1.3
COCc1cc(CN2CCN(C)CC2)c(O)c2ncccc12	0.6	32.1	0.6	0.7	42.5
Cc1cc[n+](-c2ccccc2)c2ccccc12	0.9	-1.0	1.2	1	9.3
O=C(NCCO)c1cc2ccccc2cc1O	0.5	52.5*	0.4	0.5	-1.9
O=C1c2cccnc2C(Nc2ccc(Br)cc2Br)N1Cc1cccs1 (centres undefined)	0.9	35.0	0.9	0.7	1.6
O=C(N/N=C/c1ccccc1Cl)c1nc2ccc([N+](=O)[O-])cc2c(=O)[nH]1	0.9	57.9*	0.9	0.4	2.2
Cc1[nH]c(=O)[nH]c(=O)c1S(=O)(=O)N(CC(C)C)CC(C)C	1	2.3	1.1	1	1.6
CSc1nc(O)c(/C=C2\C=Nc3ccccc32)[nH]1	1	21.2	1	0.8	9.0
